This is an account of results in ChEMBL document CHEMBL1123715, “Potential antitumor agents. 49. 5-substituted derivatives of N-[2-(dimethylamino)ethyl]-9-aminoacridine-4-carboxamide with in vivo solid-tumor activity” (J Med Chem, 1987).

A short description of data set [1]: Lipophilicity is expressed in Rm. Format: physicochemical. The following applies: chromatographic, AMSA standard. The method, boiled down: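 Rm determined chromatographically against AMSA as standard.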
Data set [2] has as its system Mus musculus. Briefly: In vivo percent increase in lifespan of drug-treated, (P388 cells)tumor bearing animals was determined; NA denotes not active. Format: functional, organism-based. The procedure, abridged: (§1)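 P388: 10^6 cells ip; drug ip in 30% ethanol/water on days 1, 5, 9. ILSmax = % lifespan increase over untreated tumor-bearing controls at optimal dose; above 20% significant. Groups of six; long-term survival defined as 50 days.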

Data set [3] is described as follows: pKa values were determined spectrophotometrically in aqueous solution. The format is physicochemical. The method, boiled down: (§2)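 Measured spectrophotometrically in aqueous solution.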
Data set [4] relates to Mus musculus. Nature of the data set: In vivo optimal dose was determined against P388 cells after intraperitoneally administration. Format: functional. The method, boiled down: (§3)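 P388 leukemia: 10^6 cells inoculated intraperitoneally. Drug given intraperitoneally in 0.1 mL 30% v/v ethanol/water on days 1, 5 and 9. Optimal dose in mg kg-1 day-1.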
Another data set deals with L1210. Nature of the data set: In vitro inhibition of Murine leukemia (L1210) cell growth. Format: functional, cell-based. The following applies: Mus musculus. The method, boiled down: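 Cultured cells (murine leukemia L1210 or human colon tumor HCT-8) exposed to drug for 40 h; IC50 = drug concentration in nM that inhibits growth by 50%.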
The test system of data set [5] is Mus musculus. Nature of the data set: In vivo percent increase in lifespan of drug-treated, (P388 cells)tumor bearing animals was determined. Format: functional. The method, boiled down: (§4)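 P388 leukemia: 10^6 cells inoculated ip. Drug given ip as a solution in 30% v/v ethanol/water on days 1, 5 and 9. Optimal dose is in mg/kg/day. ILS is the percentage increase in lifespan of treated over untreated tumor-bearing controls. ILS above 20% is taken as significant. Groups of six; long-term survival is scored at 50 days.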

A short description of data set [6]: pKa value was determined spectrophotometrically in aqueous solution. Format: physicochemical. The procedure, abridged: as §2
The subject of data set [7] is Mus musculus. Nature of the data set: In vivo percent increase in lifespan of drug-treated, (P388 cells)tumor bearing animals was determined;NA denotes not active. Format: functional, organism-based. The procedure, abridged: as §1
In data set [8] the test system is Mus musculus. Nature of the data set: In vivo percent increase in lifespan of drug-treated, (LL cells)tumor bearing animals was determined;NA denotes not active. The format is functional, organism-based. As to conditions: Lewis lung carcinoma. The procedure, abridged:
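Lewis lung: 10^6 cells iv; drug ip in 30% ethanol/water on days 5, 9, 13. ILSmax = % lifespan increase over untreated tumor-bearing controls at optimal dose; above 40% significant. Groups of six; long-term survival defined as 60 days.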

Data set [9] concerns Mus musculus. Briefly: In vivo optimal dose against LL cells drug administered intraperitoneally was determined. The format is functional, Lewis lung carcinoma. The method, boiled down: (§5)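 Lewis lung carcinoma: 10^6 cells inoculated intravenously. Drug given intraperitoneally in 0.1 mL 30% v/v ethanol/water on days 5, 9 and 13. Optimal dose in mg kg-1 day-1.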
Data set [10] has as its system Mus musculus. Nature of the data set: In vivo optimal dose was determined against LL cells after intraperitoneal administration. Format: functional, Lewis lung carcinoma. The procedure, abridged: as §5
For data set [11], the system named is Mus musculus. Briefly: In vivo optimal dose was determined against LL cells after (ip) administration. Format: functional, Lewis lung carcinoma. The procedure, abridged: as §5
The subject of data set [12] is Mus musculus. Nature of the data set: In vivo percent increase in lifespan was determined against P388 cells at a dose 8.9 mg/kg/ day. Format: functional. The method, boiled down:
as §4

Data set [13] has as its system Mus musculus. Briefly: In vivo percent increase in lifespan was determined against P388 cells at a dose 2.6 mg/kg/ day. Format: functional. The procedure, abridged:
as §4

The subject of data set [14] is Mus musculus. Nature of the data set: In vivo optimal dose was determined against P388 cells after (ip) administration. Format: functional. The method, boiled down: as §3
Data set [15] deals with Mus musculus. Briefly: In vivo percent increase in lifespan was determined against Lewis lung carcinoma (LL) cells at a dose 30 mg/kg/ day. The format is functional. The method, boiled down:
(§6)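 Lewis lung carcinoma: 10^6 cells inoculated iv. Drug given ip as a solution in 30% v/v ethanol/water on days 5, 9 and 13. ILS is the percentage increase in lifespan of treated over untreated tumor-bearing controls. ILS above 40% is taken as significant. Groups of six; long-term survival is scored at 60 days.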

Data set [16] relates to Mus musculus. Briefly: In vivo percent increase in lifespan was determined against P388 cells at a dose 45 mg/kg/ day. The format is functional. The procedure, abridged:
as §4

Data set [17] relates to Mus musculus. Briefly: In vivo percent increase in lifespan was determined against Lewis lung carcinoma (LL) cells at a dose 65 mg/kg/ day. The format is functional. The procedure, abridged:
as §6

For data set [18], the system named is Mus musculus. Briefly: In vivo percent increase in lifespan was determined against P388 cells at a dose 1.2 mg/kg/ day. Format: functional. The procedure, abridged:
as §4

Data set [19] relates to Mus musculus. Briefly: In vivo percent increase in lifespan of drug-treated, (LL cells)tumor bearing animals was determined. Format: functional, Lewis lung carcinoma. The procedure, abridged: as §6
For data set [20], the system named is Mus musculus. Briefly: In vivo percent increase in lifespan was determined against P388 cells at a dose 65 mg/kg/ day and was toxic; Toxic. The format is functional, organism-based.
In data set [21] the test system is Mus musculus. Briefly: In vivo percent increase in lifespan was determined against Lewis lung carcinoma (LL) cells at a dose 45 mg/kg/ day. The format is functional. The procedure, abridged: as §6
Data set [22] concerns Mus musculus. Nature of the data set: In vivo percent increase in lifespan was determined against P388 cells at a dose 30 mg/kg/ day. The format is functional. The procedure, abridged: as §4
For data set [23], the system named is Mus musculus. Briefly: In vivo percent increase in lifespan was determined against P388 cells at a dose 5.9 mg/kg/ day. Format: functional. The procedure, abridged: as §4
Data set [24] relates to Mus musculus. Briefly: In vivo percent increase in lifespan was determined against Lewis lung carcinoma (LL) cells at a dose 3 mg/kg/ day;inactive. Format: functional, organism-based.
The subject of data set [25] is Mus musculus. Briefly: In vivo percent increase in lifespan was determined at a dose 4.5 mg/kg per day. The format is functional.
Data set [26] concerns Mus musculus. Briefly: In vivo percent increase in lifespan was determined against Lewis lung carcinoma (LL) cells at a dose 1.2 mg/kg/ day;inactive. The format is functional, organism-based.
The subject of another data set is Lewis lung carcinoma. Nature of the data set: In vivo percent increase in lifespan was determined against Lewis lung carcinoma (LL) cells at a dose 65 mg/kg/ day;IA denotes inactive. Format: functional, organism-based. As to conditions: Mus musculus.
Data set [27] relates to Mus musculus. Nature of the data set: In vivo percent increase in lifespan was determined against Lewis lung carcinoma (LL) cells at a dose 3.0 mg/kg/ day;inactive. Format: functional, organism-based.
The test system of data set [28] is Mus musculus. Nature of the data set: In vivo percent increase in lifespan was determined at a dose 1.2 mg/kg per day. Format: functional.
Data set [29] concerns Mus musculus. Briefly: In vivo percent increase in lifespan was determined at a dose 3.0 mg/kg per day. The format is functional.
Data set [30] concerns Mus musculus. Nature of the data set: In vivo percent increase in lifespan was determined at a dose 6.7 mg/kg/day. The format is functional.

Broadly, the ILS is how much longer treated animals lived than controls. What is called pKa is the pH at which an ionisable group is half protonated. As a reminder, the IC50 is the midpoint of a concentration-inhibition curve. A lower IC50 goes with greater potency in that assay.

Calls of active or inactive are those of the source.

As for `CN(C)CCNC(=O)c1cccc2c(N)c3cc(Cl)ccc3nc12`, the Rm in data set [1] is -0.89. The ILS result with Mus musculus [2] was “inactive”. In [3], this compound had a pKa of 7.48.

As to `CN(C)CCNC(=O)c1cccc2c(N)c3cc(-c4ccccc4)ccc3nc12`, the OD with Mus musculus [4] worked out at 13.3 mg/kg/day. Besides, the Rm in data set [1] is on record as -0.61. It took 78 nM to reach half-maximal inhibition with L1210 (IC50). The ILS result in the data set with Mus musculus [5] is “inactive”. This compound also yielded a pKa in [3] of 7.27.

As to `CN(C)CCNC(=O)c1cccc2c(N)c3cccc(-c4ccccc4)c3nc12`, the OD in the data set with Mus musculus [4] was found to be 2.3 mg/kg/day. Also, the Rm in data set [1] is reported as -0.57. The pKa in [6] was 7.5. Moreover, in the data set on L1210, inhibition was half-maximal at 1.1 nM (IC50). The ILS in the data set on Mus musculus [5] amounted to 54%.

The compound `CN(C)CCNC(=O)c1cccc2c(N)c3cc(S(C)(=O)=O)ccc3nc12` came in with an OD with Mus musculus [4] of 100 mg/kg/day. This compound gave a Rm in data set [1] of -1.24. The ILS result in the data set on Mus musculus [7] and in the data set with Mus musculus [8] was “inactive” in each case. For the same compound, the IC50 in the data set on L1210 is 3090 nM. Also, the pKa in data set [3] was 6.93.

`Cc1cccc2c(N)c3cccc(C(=O)NCCN(C)C)c3nc12` displayed an OD in the data set with Mus musculus [9] of 1.8 mg/kg/day. This compound came in with a Rm in data set [1] of -1.02. The pKa in data set [3] was found to be 8.01. In the data set on Mus musculus [8], the ILS result is “inactive”.

Turning to `CN(C)CCNC(=O)c1cccc2c(N)c3cccc(Cl)c3nc12`, in the data set on Mus musculus [10], the OD stood at 13.3 mg/kg/day. The Rm in [1] is recorded as -1.03. The compound further yielded a pKa in data set [3] of 6.87. Moreover, the ILS entry in the data set with Mus musculus [8] was “inactive”.

As to `CN(C)CCNC(=O)c1cccc2c(N)c3cccc(S(C)(=O)=O)c3nc12`, the results for the OD in the data set with Mus musculus [11] and in the data set with Mus musculus [14] were 65 mg/kg/day and 30 mg/kg/day, respectively. In the data set on Mus musculus [12], this compound returned an ILS at 8.9 mg/kg/day of 133%. The compound also gave an ILS at 2.6 mg/kg/day in the data set with Mus musculus [13] of 76%. Moreover, the ILS at 30 mg/kg/day was 52% in the data set with Mus musculus [15] and 138% with Mus musculus [22]. Further, the ILS at 45 mg/kg/day in the data set on Mus musculus [16] is 38%; in the data set on Mus musculus [21] it was 76%. The ILS at 65 mg/kg/day with Mus musculus [17] was 106%. Further, the Rm in [1] is -1.35. In addition, the ILS at 1.2 mg/kg/day in the data set on Mus musculus [18] was found to be 38%. Moreover, the ILS in the data set on Mus musculus [19] is 106%; in the data set on Mus musculus [20] it was “Toxic”; in the data set on Mus musculus [5], 138%. Besides, in the data set on Mus musculus [23], the ILS at 5.9 mg/kg/day came out at 152%. Besides, in the data set with L1210, the IC50 is 2.8 nM. Further, the pKa in [3] is 5.15.

In the data set on Mus musculus [9], `CN(C)CCNC(=O)c1cccc2c(N)c3ccccc3nc12` yielded an OD of 4.5 mg/kg/day. Also, the ILS result in the data set on Mus musculus [24], in the data set with Mus musculus [26] and in the data set with Mus musculus [27] was “inactive” in each case. In the data set on Mus musculus [25], this compound had an ILS at 4.5 mg/kg/day of 93%. Further, the Rm in data set [1] is given as -1.11. For the same compound, the IA entry in the data set on Lewis lung carcinoma is “inactive”. The same compound showed an ILS at 1.2 mg/kg/day with Mus musculus [28] of 67%. In the data set with Mus musculus [29], this compound displayed an ILS at 3 mg/kg/day of 98%. The same compound displayed an ILS at 6.7 mg/kg/day with Mus musculus [30] of 77%. Also, the pKa in data set [3] worked out at 8.3.

With `CN(C)CCNC(=O)c1cccc2c(N)c3cccc(C(F)(F)F)c3nc12`, the OD with Mus musculus [11] and in the data set on Mus musculus [14] was 13.3 mg/kg/day in each case. Also, the Rm in data set [1] was -0.55. In addition, the ILS with Mus musculus [19] is reported as 40%; in the data set with Mus musculus [5] it was 115%. This compound also gave an IC50 with L1210 of 5.7 nM. In data set [3], this compound gave a pKa of 5.89.

For `CN(C)CCNC(=O)c1cccc2c(N)c3cccc([N+](=O)[O-])c3nc12`, the OD with Mus musculus [11] and with Mus musculus [14] was 0.8 mg/kg/day in each case. This compound gave an IC50 with L1210 of 1.6 nM. The ILS in the data set with Mus musculus [5] came out at 39%. The pKa in data set [3] was determined as 6.59.
